SENP1 inh: blocks the human SENP1 SUMO protease catalytic domain; inhibition, % at 10 µM; 360,000 compounds, 0.21% hits; Q9P0U3; recombinant SENP1 catalytic domain, CyPet-SUMO1-YPet FRET cleavage;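 active = inhibition at least 30% at 10 µM, raw YFP signal under a set limit, fluorescence ratio 0.5 to 1.5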;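 note: 0% = enzyme with DMSO and 100% = no enzyme wells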
Target sequence (Q9P0U3 419-644 limits assumed): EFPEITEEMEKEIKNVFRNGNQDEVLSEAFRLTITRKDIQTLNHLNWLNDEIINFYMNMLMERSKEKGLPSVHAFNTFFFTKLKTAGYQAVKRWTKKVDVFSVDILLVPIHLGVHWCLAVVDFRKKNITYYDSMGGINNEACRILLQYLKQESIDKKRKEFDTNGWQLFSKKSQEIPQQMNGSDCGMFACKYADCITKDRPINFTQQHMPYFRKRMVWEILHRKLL
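Controls: no-enzyme wells low, DMSO-plus-enzyme wells high control. Test system: human recombinant His6-tagged SENP1 catalytic domain enzyme. Reagent: SFCypet-SUMO1-SFYpet FRET protein substrate, 25 nM final. Doses: one dose per compound, 10 µM, 0.5% DMSO. Detection: FRET, CFP and YFP emission. Timing: 50 min reaction at room temperature.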
Fh CTSL1 inh: counter-screen for PFM18AAP inhibitors: inhibitors of F. hepatica cathepsin L1. 300,000 compounds, 0.49% hits. recombinant F. hepatica cathepsin L1, Z-Leu-Arg-MCA fluorescence. inhibition, % at 5.96 µM;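 active = inhibition above the mean of all tested compounds plus 3 SD, set per screening campaign, cut at about 17% in these data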;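 note: 0% = plate median of test compound wells and 100% = 1 µM Z-Phe-Ala-diazomethylketone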
HDAC3 inh: human HDAC3 inhibition; O15379; recombinant HDAC3, fluorogenic peptide/trypsin coupled, fluorescence; inhibition, % at 8.3 µM; 320,000 compounds, 0.15% hits; in the data active = inhibition above about 26%, passing the limit was not always enough
Target sequence (O15379 whole entry, looked up): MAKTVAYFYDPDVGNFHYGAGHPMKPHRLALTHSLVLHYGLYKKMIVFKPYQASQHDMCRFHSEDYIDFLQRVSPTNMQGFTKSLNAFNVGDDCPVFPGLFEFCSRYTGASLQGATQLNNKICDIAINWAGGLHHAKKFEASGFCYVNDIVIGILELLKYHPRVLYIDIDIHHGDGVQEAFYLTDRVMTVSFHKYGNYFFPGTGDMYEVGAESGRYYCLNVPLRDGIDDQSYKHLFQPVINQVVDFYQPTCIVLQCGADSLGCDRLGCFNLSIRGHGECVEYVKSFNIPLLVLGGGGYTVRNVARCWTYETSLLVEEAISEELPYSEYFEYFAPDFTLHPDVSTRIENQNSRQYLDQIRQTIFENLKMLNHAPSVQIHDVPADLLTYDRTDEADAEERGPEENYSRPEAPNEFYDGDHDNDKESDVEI
PfM18AAP inh: blocks P. falciparum M18 aspartyl aminopeptidase; recombinant PfM18AAP, H-Glu-NHMec fluorogenic cleavage; inhibition, % at 7.35 µM; 290,000 compounds, 1.2% hits;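 active = inhibition above the campaign mean inhibition over all tested compounds plus 3 SD, cut at about 28% in these data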;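 note: 0% = plate median of test compound wells and 100% = 2 mM ZnCl2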
FXN GAA850 act: frataxin GAA850 promoter activation | HEK293 lucGAA850 FXN promoter luciferase reporter, 24 h; percent of 10 µM SAHA response | activation, % at 6 µM | 360,000 compounds, 0.56% hits | AID 540364;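 active = activation above the average of all compounds screened plus 3 SD, cutoff fixed separately per campaign, cut at about 7.5% in these data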;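 note: 0% = DMSO wells and 100% = 10 µM SAHA wells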
AHR activator: activators of human aryl hydrocarbon receptor; activation, % at 5 µM; AID 2796; P35869; 320,000 compounds, 2.5% hits; AHR-responsive luciferase reporter cells, luminescence; in the data active = activation above about 47%;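 note: 0% = vehicle wells and 100% = reference agonist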
SENP1 inh conf: confirmation of human SENP1 SUMO protease inhibitors; shares compounds with SENP1 inh; recombinant SENP1, CyPet-SUMO1-YPet FRET cleavage; inhibition, % at 10 µM; 520 compounds, 34% hits; in the data active = inhibition mostly above about 35%, no sharp cut-off; inactive = mostly below about 32%;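 note: 0% = enzyme with DMSO and 100% = no enzyme control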
SENP1 kin conf: SENP1 (human) inhibition, kinetic confirmation. shares compounds with SENP1 inh. recombinant SENP1, CyPet-SUMO1-YPet FRET kinetic cleavage. inhibition, % at 10 µM. 520 compounds, 26% hits. AID 651690; in the data active = inhibition mostly above about 32%, no sharp cut-off; inactive = mostly below about 29%;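 note: 0% = DMSO with enzyme and 100% = no enzyme substrate only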
Active calls of the source: *; ? = inconclusive; / = not tested or not shown. Sampled rows, rich in hits. Any-hit rate of the full collection: about 4.2%.

SMILES | SENP1 inh | Fh CTSL1 inh | HDAC3 inh | PfM18AAP inh | FXN GAA850 act | AHR activator | SENP1 inh conf | SENP1 kin conf
O=C(Nn1cnnc1)c1ccccc1F | -137 | 2 | -6 | 25 | 1 | 1 | / | /
O=C1NC[C@H](CCCCN2C[C@H](Cc3ccccc3)N(CCc3ccc(O)cc3)C(=O)C2=O)N(CCc2ccc(O)cc2)C1=O | 0 | / | / | / | / | / | / | /
CNC(=O)C(Sc1ccccc1)c1ccccc1 (centres undefined) | -1 | -4 | -14 | -1 | 0 | -2 | / | /
COc1ccc(/C=C2\SC(=S)N(CCC(=O)NC3=NCCS3)C2=O)cc1OC | 53* | -1 | -4 | 3 | -4 | -5 | 9 | 17
CCOc1cccc(/C=C2\NC(=S)N(c3ccccc3)C2=O)c1O | 48* | 1 | -1 | 6 | 2 | 25 | 45* | 18
Cc1[nH]c(=S)c(C#N)c(-c2ccccc2)c1C(=O)Nc1ccccc1 | 55* | 5 | 2 | 28* | -1 | -1 | -2 | -9
COc1cc(CC(=O)Nc2nccs2)cc(OC)c1OC | -1 | -3 | 3 | 1 | -3 | 0 | / | /
Cc1ccc(S(=O)(=O)CCSc2nc(C)cc(C(F)(F)F)c2C#N)cc1 | 72* | 13 | ? | 5 | -4 | -1 | 22 | 16
COc1ccc(OC)c(CN2C(=O)CCC2(C)c2nnnn2-c2c(C)cccc2C)c1 (centres undefined) | 0 | / | / | / | / | / | / | /
CSc1ncc(CNc2cc([N+](=O)[O-])ccc2C)c(N)n1 | 37* | -9 | -1 | / | 1 | 14 | 3 | 9
N#CCSc1ccccc1NC(=O)COC(=O)Cc1c[nH]c2ccccc12 | 43* | / | / | / | -1 | 28 | 3 | 6
C/C(=N\NC(=O)c1cc2ccccc2cc1O)c1cccs1 | 25 | 4 | 3 | 18 | 0 | 28 | / | /
Cc1ccc(C(=O)NCCCn2ccnc2)cc1C | 2 | 1 | 5 | / | 2 | 19 | / | /
COc1ccccc1Cc1c(-c2cccc(Cl)c2)nc2ccc(Br)cn12 | 37* | / | / | / | / | / | -9 | -2
CC(=O)N1CCN(C(=O)c2cccc(S(=O)(=O)Nc3c(C)n(C)n(-c4ccccc4)c3=O)c2)CC1 | 0 | / | / | / | 0 | / | / | /
COc1cccc(C(=Cc2ccc([N+](=O)[O-])cc2)C(=O)O)c1 | -1 | / | / | / | 0 | / | / | /
Nc1ccccc1C#Cc1ccc([N+](=O)[O-])cc1 | 33* | 0 | 3 | / | 4 | 10 | 18 | 17
CCOC(=O)Cn1c(=O)c(-c2cc(Br)ccc2N)nc2ccccc21 | 86* | -3 | -3 | -1 | 3 | 19 | 16 | 15
Cc1ccc(OCc2nc(C#N)c(NCc3ccco3)o2)cc1 | -1 | 2 | 2 | -1 | 2 | 8 | / | /
COc1ccc(N(C)C(=O)Nc2ccc3nsnc3c2)cc1 | 56* | / | / | 12 | 0 | / | 8 | 9
COc1cc(-c2cnc3c(NC(C)=O)cc(-c4ccc(N5CCN(C)CC5)cc4)cn23)cc(OC)c1OC | 34* | / | / | / | -8 | / | 12 | -1
CC(=O)[C@@H]1[C@@H]2C(=O)N(Cc3ccccc3)C(=O)[C@@H]2C2c3ccccc3C=CN21 (some centres undefined) | -22 | 2 | 11 | 12 | 1 | 10 | / | /
COc1cc(Nc2nc3c(N)cc(C(F)(F)F)cc3nc2-c2ccccc2)cc(OC)c1OC | 46* | / | / | / | 3 | / | 2 | 3
O=C(CSc1nnnn1C1CCCCC1)Nc1ccc2c(c1)OCO2 | 1 | -4 | 0 | -3 | 4 | 20 | / | /
COc1ccc2c(c1)c1nc3ccccc3nc1n2CCn1c(=O)oc2ccccc21 | 54* | 3 | -2 | -1 | 0 | 13 | 131* | 83*
SMILES | SENP1 inh | Fh CTSL1 inh | HDAC3 inh | PfM18AAP inh | FXN GAA850 act | AHR activator | SENP1 inh conf | SENP1 kin conf
Cc1coc(NC(=O)CSc2nc(-c3ccncc3)cc(C(F)(F)F)c2C#N)n1 | 66* | 2 | 3 | 6 | 2 | 7 | 45* | 28*
O=C(Cn1c(O)c(/C=C2\C=Nc3ccccc32)sc1=O)Nc1ccc2c(c1)OCO2 | 46* | 4 | 1 | -4 | 1 | 6 | 10 | 2
Cc1cc(Br)ccc1-n1[nH]c(C)c(C=Nc2cccc3nsnc23)c1=O | 40* | -2 | 5 | 9 | 1 | 11 | 6 | 6
COc1ccc(NC2=Nc3cccc4cccc2c34)cc1 | 77* | 9 | 10 | -2 | 3 | 22 | 57* | 29
COc1ccc(-c2cnnc(N/N=C/c3ccc(-c4ccc([N+](=O)[O-])cc4)o3)n2)cc1 | 36* | / | / | 2 | -5 | / | -2 | 9
COc1ccc(NC(=O)C2(S(=O)(=O)c3ccc(C)cc3)CC2)cc1 | 2 | -5 | -5 | 0 | 2 | 4 | / | /
Nc1cc2c(cc1[N+](=O)[O-])-c1ccccc1C2=NO | 32* | / | / | / | -1 | / | 36 | 11
O=C1C(Cl)=C(N2CCCC2)C(=O)N1c1ccc(F)cc1 | 35* | 29* | 9 | 13 | -1 | -1 | 11 | 10
N#Cc1c(C(F)(F)F)cc(-c2ccccc2)nc1SCCN1CCOCC1 | 33* | 2 | -1 | 1 | 4 | 55* | 12 | 9
COC(=O)C1=CC(C(=O)c2cccs2)=NN(c2ccc(OC)cc2)C1C(=O)OC (centres undefined) | 61* | 4 | 14 | 0 | 2 | 1 | 60* | 39*
CCc1cc2c(=O)n(CCCOC)c(SCC(=O)Nc3oc(C)c4c(C)n[nH]c(=O)c34)nc2s1 | -1 | -4 | 4 | / | 2 | 18 | / | /
CN(Cc1ccccc1)C(=O)c1ccco1 | 1 | 3 | -3 | -1 | 0 | 1 | / | /
COc1cc(CN2CCC(N3CCC(C(=O)N4CCCC4)CC3)CC2)cc2c1OCO2 | -2 | 1 | -2 | 1 | -2 | 3 | / | /
c1ccn2c(SCc3ccc4c(c3)OCCO4)nnc2c1 | 0 | 2 | 2 | -3 | 3 | 1 | / | /
Cc1ccc2c(c1)CCO[C@@]21O[C@H](CCO)C[C@H](O)[C@H]1O | 1 | / | / | / | -1 | / | / | /

Screening results: PubChem BioAssay, several laboratories
